Screens as filed in PubChem BioAssay.
SENP1 FRET inh: inhibitors of human SENP1 SUMO protease catalytic domain | AID 624204 | inhibition, % at 10 µM | Q9P0U3 | 360,000 compounds, 0.21% hits | recombinant SENP1 catalytic domain, CyPet-SUMO1-YPet FRET cleavage;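 active means inhibition at least 30% at 10 µM, raw YFP signal under a set limit, fluorescence ratio 0.5 to 1.5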;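 further: 0% = enzyme with DMSO and 100% = no enzyme wells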
Target sequence (Q9P0U3 419-644 limits assumed): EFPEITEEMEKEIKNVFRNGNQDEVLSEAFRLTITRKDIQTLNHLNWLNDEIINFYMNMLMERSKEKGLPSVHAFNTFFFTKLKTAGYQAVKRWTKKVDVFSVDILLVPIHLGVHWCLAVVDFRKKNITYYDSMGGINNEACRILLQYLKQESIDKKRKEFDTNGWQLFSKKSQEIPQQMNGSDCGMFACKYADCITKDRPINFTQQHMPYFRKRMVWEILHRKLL
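Test system: recombinant human SENP1 catalytic domain, His6-tagged / Medium: pH 8 Tris buffer with EDTA, NaCl, BME, BSA, NP40, catalase / Also added: SUMO1 FRET substrate flanked by Cypet and Ypet, 25 nM / Times: 50 min reaction at room temperature / Signal: FRET, CFP and YFP emission / Control set: no-enzyme low control and enzyme-plus-DMSO high control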
EBI2 block: EBI2 (human) antagonism | P32249 | EBI2 beta-arrestin recruitment, luminescence, 7a,25-OHC stimulated | inhibition, % at 5 µM | 360,000 compounds, 0.81% hits | AID 651636; in the data active means inhibition above about 38%;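 further: enzyme fragment complementation signal reports receptor beta-arrestin coupling in cells; 0% = agonist plus DMSO wells and 100% = wells without agonist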
Target sequence (P32249 whole entry, looked up, the tested form may be a part): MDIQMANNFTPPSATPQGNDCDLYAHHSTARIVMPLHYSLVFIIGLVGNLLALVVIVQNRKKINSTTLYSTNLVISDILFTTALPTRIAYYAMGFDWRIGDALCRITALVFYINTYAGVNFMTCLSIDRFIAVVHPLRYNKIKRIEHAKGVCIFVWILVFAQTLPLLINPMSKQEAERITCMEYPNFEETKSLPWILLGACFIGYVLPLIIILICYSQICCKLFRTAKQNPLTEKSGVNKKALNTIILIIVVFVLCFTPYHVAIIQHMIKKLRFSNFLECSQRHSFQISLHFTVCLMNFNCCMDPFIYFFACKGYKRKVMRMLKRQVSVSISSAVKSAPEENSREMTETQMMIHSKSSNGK
NR3A LBD binder: modulates the human NR3A ligand-binding domain. NR3A LBD differential scanning fluorimetry, Tm shift; 0% = protein alone, 100% = glycine-bound protein. Tm shift relative to glycine control, % at 25 µM. 340,000 compounds, 2.5% hits;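 active means melting temperature shift of at least 10% of the positive control shift, at one fixed dose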
MPTP inh: inhibitors of mitochondrial permeability transition pore; inhibition, % at 10 µM; 360,000 compounds, 1.4% hits; isolated mouse mitochondria, Ca2+ swelling absorbance, 30 min;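 active means inhibition of 50% or more, scaled per plate between neutral and stimulator controls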;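 further: 0% = DMSO wells given calcium and 100% = 1 mM EGTA wells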
MPTP counter: membrane potential counter-screen of mitochondrial pore inhibitors; shares compounds with MPTP inh; isolated mitochondria, Rhodamine 123 fluorescence; inhibition, % at 10 µM; 5,000 compounds, 78% hits; AID 624504; in the data active means inhibition above about 22%;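 further: 0% = DMSO vehicle and 100% = positive control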
MPTP swell DR: dose response confirmation of mitochondrial permeability transition pore inhibitors; shares compounds with MPTP inh; isolated mitochondria swelling, absorbance; IC50, µM; 780 compounds, 58% hits; AID 651561; in the data active means IC50 below about 20 µM
MPTP cs DR: active in counter-screen for permeability transition pore inhibitors | 780 compounds, 49% hits | isolated mitochondria counterscreen, fluorescence read-out | IC50, µM | AID 651564 | shares compounds with MPTP inh; in the data active means IC50 below about 80 µM
An asterisk follows results filed as active; i = inactive; · = no result given; ! = a repeat was not active. Most compounds without a hit are left out; they make up all but 4.4% or so of the library.

SMILES	SENP1 FRET inh	EBI2 block	NR3A LBD binder	MPTP inh	MPTP counter	others
Cc1cc(C)n2nc(SCC(=O)c3cc(C)n(-c4cc(C)on4)c3C)nc2n1	-1	-7	0	81*	62*
O=[N+]([O-])c1cccc(-c2nc3ccc([N+](=O)[O-])cc3[nH]2)c1	1	8	-2	93*	83*
O=S1(=O)CCOCCN1Cc1ccccc1	1	-5	-1	0	·
Cc1ccc(N)c([N+](=O)[O-])c1	0	0	2	-1	·
CC(Oc1ccc(C#N)cc1)C(=O)c1ccc(F)c(F)c1 (stereo not drawn)	3	8	1	-2	·
Cc1c(Cl)cccc1NC(=S)N1CCCN(Cc2ccccc2F)C1	1	3	-2	69*	74*
CC1CCc2c(sc(/N=C/c3ccco3)c2C(N)=O)C1 (stereo not drawn)	0	3	-1	1	·
CNC(=O)c1csc(-c2ccc(C)cc2)n1	3	-9	-5	2	·
COC(=O)[C@H](CC(C)C)NC(=O)Cn1cnc(C(=O)Nc2ccc(C)c(C)c2)n1	2	12	2	0	·
Cc1cc(OCC(=O)N2CCOCC2)ccc1[N+](=O)[O-]	0	2	-1	0	·
COC(=O)c1sc2nc(-c3ccccc3)nc(N3CCN(C)CC3)c2c1C	-4	-9	3	76*	-10	MPTP swell DR=9.8*;MPTP cs DR=>80
COc1ccccc1OCCCCOc1ccccc1F	1	-1	3	-1	·
Cc1cccc(Oc2cnn(C(C)(C)C)c(=O)c2Cl)c1	-9	-7	1	62*	45*
Cn1c(Cn2c(=O)sc3ccccc32)nnc1SCC(=O)Nc1ccccc1F	1	-7	-3	0	·
CN1CCN(c2ncnc3c2ncn3[C@H]2CN(Cc3ccncc3)C[C@@H](CO)O2)CC1	1	-6	·	0	·
Cc1cc(/C=C2\Sc3ccccc3N2C)cc(C)[n+]1CC1CCCO1 (stereo not drawn)	-24	-2	-1	75*	84*
O=S(=O)(c1ccccc1)N1CCC(O)(CSc2ccc(Cl)cc2)CC1	0	22	-14	98*	84*
O=C(Cn1c(COc2ccccc2)nc2ccccc21)Nc1cc(Cl)cc(Cl)c1	-2	9	5	92*	94*
O=C(NC1(N2CCOCC2)CC1)c1ccc(Cl)cc1	2	-2	2	0	·
CCOC(=O)C1=C(C)Nc2nc3ccccc3n2C1c1ccncc1 (stereo not drawn)	0	0	1	3	·
C/C(=N\NC(=O)c1ccccc1O)C1C(=O)c2ccccc2C1=O	10	6	12*	64*	70*
Cc1ccc2nc(C(Cl)(Cl)Cl)nc(N/N=C/c3ccc([N+](=O)[O-])cc3)c2c1	-49	-3	-1	94*	9	MPTP swell DR=i;MPTP cs DR=11*
CCC(=O)Nc1cc(C(C)(C)C)ccc1C(C)=O	2	-13	-4	0	·
COc1ccc(-c2csc(NS(=O)(=O)c3ccc([N+](=O)[O-])cc3)n2)cc1	0	-5	8	84*	78*
CCOC(=O)c1c(/N=C/c2cc(C)ccc2O)sc2c1CCN(C)C2	-122	-7	2	85*	-17	MPTP swell DR=>100;MPTP cs DR=76*
SMILES	SENP1 FRET inh	EBI2 block	NR3A LBD binder	MPTP inh	MPTP counter	others
O=C(CCN1CCN(Cc2ccccc2)CC1)Nc1cccc(Br)c1	4	5	-5	-1	·
O=[N+]([O-])c1ccc2nc(-c3ccc(Cl)cc3)[nH]c2c1	-5	11	28*	92*	86*
CC(=O)c1nn(-c2ccc(Br)cc2)cc1C(=O)c1ccco1	-4	26	0	0	·
CCN(CC)CC#CCC(C)(c1ccccc1)c1ccccc1	-1	12	0	59*	6	MPTP swell DR=i;MPTP cs DR=28*
O=C(NNC(=S)Nc1cccc(C(F)(F)F)c1)c1ccc(Cl)cc1Cl	1	10	20*	101*	89*
O=C(NC1CCCCNC1=O)c1ccccc1 (stereo not drawn)	1	4	-2	1	·
CN(C)CC/C=C1/c2ccccc2Sc2ccc(Cl)cc21	0	-2	-1	95*!	-8
Cc1ccccc1Nc1nc(N)nc(CSc2nc3ccccc3c(=O)n2CCCO)n1	1	-1	-4	-1	·
COc1ccccc1C(O)(C(=O)NNc1cccc(C)c1)c1ccccc1OC	0	2	-1	4	·
COc1cc(NC(=S)N(C)CCC#N)c(OC)cc1Cl	9	-4	1	1	·
Cc1ccc(O)c(-c2cc(C(F)(F)F)[nH]n2)c1	0	-4	-8	63*	67*
C=CCc1cc(Cl)ccc1OC(=O)Nc1cccc(Cl)c1	0	0	11*	93*	97*
CCOC(=O)c1c(NC(=O)CSc2nc3ccccc3s2)sc(C(C)=O)c1C	-3	22	-1	86*	50*
Cc1nn2c(N3CCN(C)CC3)cc(C(C)(C)C)nc2c1-c1ccccc1	1	0	-1	-6	·
CCOC(=O)NCCOC(=O)Nc1ccc(Cl)cc1	1	-1	-1	-2	·
Cc1cc(Cl)ccc1NC(=O)NC1CCN(S(=O)(=O)c2ccc(F)cc2)CC1	-2	9	-1	59*	76*
COc1ccc(Cl)c2sc(N(CCN(C)C)C(=O)c3ccc4c(c3)OCCO4)nc12	0	-15	·	74*	-13	MPTP swell DR=i;MPTP cs DR=50*
Cc1cccc(C(=O)Nc2ccccc2C(=O)OCC(=O)Nc2ccc(C#N)cc2)c1	-1	30	15*	77*	62*
CCOc1ccc(CSCCNC(=S)Nc2ccc(OC)cc2)cc1	1	16	8	17	·
Cc1c(CCC(=O)O)c(=O)oc2c(C)c(OCc3cc4c(cc3Cl)OCO4)ccc12	-2	-4	-1	18	·
COc1ccc(C(=O)Oc2cccc(/C=N/NC(N)=S)c2)cc1	2	1	-1	0	·
O=C(Nc1ccc(Br)cc1)c1cc([N+](=O)[O-])cc([N+](=O)[O-])c1	2	8	-2	102*	86*
O=C(NCc1csc2ccc(Cl)cc12)Nc1ccccc1	4	5	23*	85*	75*
